BindingDB's records for doi:10.1016/j.bmcl.2007.06.010 (Institut Henri Beaufour, 2007)

Biological target: Melanocortin receptor 4 (Homo sapiens, UniProt P32245)
Test: Displacement of [125I]NDP-alphaMSH from human melanocortin 4 receptor expressed in CHOK1 cells
Method in brief: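 Membranes from CHO-K1 cells stably expressing human MC1, MC3, MC4 or MC5 receptor, 1–10 µg protein/well, in 50 mM Tris-HCl pH 7.4 with 0.2% BSA, 5 mM MgCl2, 1 mM CaCl2, 0.1 mg/mL bacitracin. Incubated with increasing test compound and 0.1–0.3 nM [125I]NDP-α-MSH, 90–120 min at 37 °C depending on subtype. Filtration on PEI-presoaked GF/C filters, cold buffer washes, radioactivity counted; nonlinear regression; three independent measurements.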

Melanocortin receptor 4, sequence (P32245 whole entry): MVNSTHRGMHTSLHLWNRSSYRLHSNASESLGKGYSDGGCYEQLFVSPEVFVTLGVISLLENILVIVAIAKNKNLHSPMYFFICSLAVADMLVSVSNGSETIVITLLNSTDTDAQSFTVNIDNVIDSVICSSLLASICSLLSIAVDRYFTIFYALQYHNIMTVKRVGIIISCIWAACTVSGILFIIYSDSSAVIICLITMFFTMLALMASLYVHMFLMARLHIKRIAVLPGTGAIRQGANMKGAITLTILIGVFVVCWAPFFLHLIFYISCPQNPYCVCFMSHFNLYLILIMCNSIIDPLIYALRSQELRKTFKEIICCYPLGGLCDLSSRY

Ki: 17 nM
SMILES: CC(C)CCN(CCC(C)C)C(=O)c1ccc2nc(NCc3ccccc3)n(CCCN3CCCCC3)c2c1 [2-(benzylamino)-N,N-diisopentyl-3-(3-(piperidin-1-yl)propyl)-3H-benzo[d]imidazole-5-carboxamide]
